Experimental data taken from ChEMBL document CHEMBL3244396, “Synthesis and antileukemic activity of 5-substituted 2,3-dihydro-6,7-bis(hydroxymethyl)-1H-pyrrolizine diesters” (J Med Chem, 1977).

Tests used:
Mus musculus [1] = assay: Toxicity in male CDF1 mouse allografted with mouse P388 cells assessed as animal survival at 100 mg/kg, ip administered daily for 9 days as saline with Tween-80 solution starting 24 hrs after tumor inoculation; type: organism-based; set-up: dose 100 mg/kg, route intraperitoneal; conditions: in vivo
Outline: (§1)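 P-388 leukemia ascitic fluid implanted ip. Compound dosed ip in saline with Tween-80 vehicle, once daily for nine doses from 24 h after tumor inoculation. Acute toxicity scored as toxicity-day survivors per group. Survival was followed up to 30 days, with 30-day survival counted as "cure". Follows NCI screening protocols.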

Mus musculus [2] = assay: Toxicity in male CDF1 mouse allografted with mouse P388 cells assessed as animal survival at 400 mg/kg, ip administered daily for 9 days as saline with Tween-80 solution starting 24 hrs after tumor inoculation; type: organism-based; set-up: dose 400 mg/kg, route intraperitoneal; conditions: in vivo; outline: as §1
Mus musculus [3] = assay: Toxicity in male CDF1 mouse allografted with mouse P388 cells assessed as animal survival at 200 mg/kg, ip administered daily for 9 days as saline with Tween-80 solution starting 24 hrs after tumor inoculation; type: organism-based; set-up: dose 200 mg/kg, route intraperitoneal; conditions: in vivo; outline: as §1
P388 [4] = assay: Antitumor activity against mouse P388 cells allografted in female CDF1 mouse assessed as disease cures by measuring 30-days host survival at 100 mg/kg, ip administered daily for 9 days as saline with Tween-80 solution starting 24 hrs after tumor inoculation relative to control; type: functional; conditions: route intraperitoneal
Outline: (§2)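 P388 ascitic cell inoculum given ip to CDF1 mice of the sex in each line. Nine daily ip doses in saline with Tween-80 as vehicle, starting 24 h after inoculation. Median survival time expressed as %T/C (>125 significant); "cure" defined as 30-day survival.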

P388 [5] = assay: Antitumor activity against mouse P388 cells allografted in female CDF1 mouse assessed as disease cures by measuring 30-days host survival at 50 mg/kg, ip administered daily for 9 days as saline with Tween-80 solution starting 24 hrs after tumor inoculation relative to control; type: functional; conditions: route intraperitoneal; outline: as §2
P388 [6] = assay: Antitumor activity against mouse P388 cells allografted in female CDF1 mouse assessed as disease cures by measuring 30-days host survival at 25 mg/kg, ip administered daily for 9 days as saline with Tween-80 solution starting 24 hrs after tumor inoculation relative to control; type: functional; conditions: route intraperitoneal; outline: as §2
P388 [7] = assay: Antitumor activity against mouse P388 cells allografted in male CDF1 mouse assessed as disease cures by measuring 30-days host survival at 50 mg/kg, ip administered daily for 9 days as saline with Tween-80 solution starting 24 hrs after tumor inoculation relative to control; type: functional; conditions: route intraperitoneal; outline: as §2
P388 [8] = assay: Antitumor activity against mouse P388 cells allografted in male CDF1 mouse assessed as disease cures by measuring 30-days host survival at 25 mg/kg, ip administered daily for 9 days as saline with Tween-80 solution starting 24 hrs after tumor inoculation relative to control; type: functional; conditions: route intraperitoneal; outline: as §2
P388 [9] = assay: Antitumor activity against mouse P388 cells allografted in male CDF1 mouse assessed as disease cures by measuring 30-days host survival at 100 mg/kg, ip administered daily for 9 days as saline with Tween-80 solution starting 24 hrs after tumor inoculation relative to control; type: functional; conditions: route intraperitoneal; outline: as §2
P388 [10] = assay: Antitumor activity against mouse P388 cells allografted in male CDF1 mouse assessed as disease cures by measuring 30-days host survival at 400 mg/kg, ip administered daily for 9 days as saline with Tween-80 solution starting 24 hrs after tumor inoculation relative to control; type: functional; conditions: route intraperitoneal; outline: as §2
P388 [11] = assay: Antitumor activity against mouse P388 cells allografted in male CDF1 mouse assessed as disease cures by measuring 30-days host survival at 200 mg/kg, ip administered daily for 9 days as saline with Tween-80 solution starting 24 hrs after tumor inoculation relative to control; type: functional; conditions: route intraperitoneal; outline: as §2
P388 [12] = assay: Antitumor activity against mouse P388 cells allografted in female CDF1 mouse assessed as change in body weight at 100 mg/kg, ip administered daily for 9 days as saline with Tween-80 solution starting 24 hrs after tumor inoculation; type: functional; conditions: route intraperitoneal
Outline: (§3)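 Ascitic fluid carrying P388 cells was inoculated ip. Compound was given ip in nine daily doses, starting 24 h after inoculation, in Klucel (hydroxypropylcellulose) suspension or in saline with Tween-80. Body-weight difference (treated minus control) was recorded on day 5. Survival was scored as %T/C of median survival time, and 30-day survival counted as cure.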

P388 [13] = assay: Antitumor activity against mouse P388 cells allografted in female CDF1 mouse assessed as change in body weight at 50 mg/kg, ip administered daily for 9 days as saline with Tween-80 solution starting 24 hrs after tumor inoculation; type: functional; conditions: route intraperitoneal; outline: as §3
P388 [14] = assay: Antitumor activity against mouse P388 cells allografted in female CDF1 mouse assessed as change in body weight at 25 mg/kg, ip administered daily for 9 days as saline with Tween-80 solution starting 24 hrs after tumor inoculation; type: functional; conditions: route intraperitoneal; outline: as §3
P388 [15] = assay: Antitumor activity against mouse P388 cells allografted in male CDF1 mouse assessed as change in body weight at 50 mg/kg, ip administered daily for 9 days as saline with Tween-80 solution starting 24 hrs after tumor inoculation; type: functional; conditions: route intraperitoneal; outline: as §3
P388 [16] = assay: Antitumor activity against mouse P388 cells allografted in male CDF1 mouse assessed as change in body weight at 25 mg/kg, ip administered daily for 9 days as saline with Tween-80 solution starting 24 hrs after tumor inoculation; type: functional; conditions: route intraperitoneal; outline: as §3
P388 [17] = assay: Antitumor activity against mouse P388 cells allografted in male CDF1 mouse assessed as change in body weight at 100 mg/kg, ip administered daily for 9 days as saline with Tween-80 solution starting 24 hrs after tumor inoculation; type: functional; conditions: route intraperitoneal; outline: as §3
P388 [18] = assay: Antitumor activity against mouse P388 cells allografted in male CDF1 mouse assessed as change in body weight at 400 mg/kg, ip administered daily for 9 days as saline with Tween-80 solution starting 24 hrs after tumor inoculation; type: functional; conditions: route intraperitoneal; outline: as §3
P388 [19] = assay: Antitumor activity against mouse P388 cells allografted in male CDF1 mouse assessed as change in body weight at 200 mg/kg, ip administered daily for 9 days as saline with Tween-80 solution starting 24 hrs after tumor inoculation; type: functional; conditions: route intraperitoneal; outline: as §3
Mus musculus [20] = assay: Toxicity in female CDF1 mouse allografted with mouse P388 cells assessed as animal survival at 100 mg/kg, ip administered daily for 9 days as saline with Tween-80 solution starting 24 hrs after tumor inoculation; type: organism-based; set-up: dose 100 mg/kg, route intraperitoneal; conditions: in vivo; outline: as §1
Mus musculus [21] = assay: Toxicity in female CDF1 mouse allografted with mouse P388 cells assessed as animal survival at 50 mg/kg, ip administered daily for 9 days as saline with Tween-80 solution starting 24 hrs after tumor inoculation; type: organism-based; set-up: dose 50 mg/kg, route intraperitoneal; conditions: in vivo; outline: as §1
Mus musculus [22] = assay: Toxicity in female CDF1 mouse allografted with mouse P388 cells assessed as animal survival at 25 mg/kg, ip administered daily for 9 days as saline with Tween-80 solution starting 24 hrs after tumor inoculation; type: organism-based; set-up: dose 25 mg/kg, route intraperitoneal; conditions: in vivo; outline: as §1
Mus musculus [23] = assay: Toxicity in male CDF1 mouse allografted with mouse P388 cells assessed as animal survival at 50 mg/kg, ip administered daily for 9 days as saline with Tween-80 solution starting 24 hrs after tumor inoculation; type: organism-based; set-up: dose 50 mg/kg, route intraperitoneal; conditions: in vivo; outline: as §1
Mus musculus [24] = assay: Toxicity in male CDF1 mouse allografted with mouse P388 cells assessed as animal survival at 25 mg/kg, ip administered daily for 9 days as saline with Tween-80 solution starting 24 hrs after tumor inoculation; type: organism-based; set-up: dose 25 mg/kg, route intraperitoneal; conditions: in vivo; outline: as §1

Compound: O=C(NC1CCCCC1)OCc1c(COC(=O)NC2CCCCC2)c(-c2ccc(Cl)c(Cl)c2)n2c1CCC2
- Activity (Mus musculus [1]): Non-toxic
- Activity (Mus musculus [2]): Non-toxic
- Activity (Mus musculus [3]): Non-toxic
- T/C (P388 [4]): 212%
- T/C (P388 [5]): 174%
- T/C (P388 [6]): 168%
- T/C (P388 [7]): 166%
- T/C (P388 [8]): 150%
- T/C (P388 [9]): 187%
- T/C (P388 [10]): 79%
- T/C (P388 [11]): 91%
- Activity (P388 [12]): -2.5 g
- Activity (P388 [13]): -2 g
- Activity (P388 [14]): -1.1 g
- Activity (P388 [15]): -0.6 g
- Activity (P388 [16]): -0.6 g
- Activity (P388 [17]): -1.2 g
- Activity (P388 [18]): -4 g
- Activity (P388 [19]): -2.8 g
- Activity (Mus musculus [20]): Non-toxic
- Activity (Mus musculus [21]): Non-toxic
- Activity (Mus musculus [22]): Non-toxic
- Activity (Mus musculus [23]): Non-toxic
- Activity (Mus musculus [24]): Non-toxic
